Our source for the CC50 and viability values is PubChem BioAssay AID602228 (Southern Research Specialized Biocontainment Screening …, 2012).

Inconclusive results are not listed. The source made the active and inactive calls.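 The calls were made as follows: active = viability below 80% at one or more tested concentrations; inconclusive = replicate runs disagree on the 80% viability cutoff; inactive = viability above 80% at every tested concentration.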

Assay [1] deals with Vero E6 viability, CellTiter-Glo luminescence, 72 h. Briefly: Vero E6 cell cytotoxicity, dose response, cytotoxicity control for PfM1AAP inhibitor project, set 2 (AID 602228). In a few lines:
(§1)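 Material: Vero E6 cells | Quantity: 3000 Vero E6 cells per well | Read-out basis: % viability versus DMSO vehicle wells, CC50 by 4-parameter fit | Dosing: 10-point dose series in 2-fold steps | Times: 72 h treatment at 37 °C | Detection: CellTiter-Glo ATP luminescence | Medium: E-MEM complete growth medium with 10% FBS | Control set: Vehicle-treated cell wells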

Test in assay [2]: as above
The settings on record: Vero E6 viability, CellTiter-Glo luminescence, 72 h; at 50 µM (top of the series). In a few lines:
as §1

With `O=C(NCc1ccccc1)C1CCN(S(=O)(=O)c2ccc(Br)s2)CC1`, the 50% cytotoxic concentration (CC50) in assay [1] is 47.4 µM.

In the case of `CC[C@H](C)[C@H](NS(=O)(=O)c1ccc(Br)s1)C(=O)NCc1ccc2c(c1)OCO2`, the viability in assay [2] was 95.3% (inactive).

Turning to `O=C(NCc1ccc(Cl)cc1)C1CCN(S(=O)(=O)c2ccc(Br)s2)CC1`, the CC50 in assay [1] is 17.7 µM.

Take `O=C(NCc1ccc(F)cc1)C1CCN(S(=O)(=O)c2ccc(Br)s2)CC1`: the CC50 in assay [1] is 39.6 µM.

Consider `O=C(NCc1ccc2c(c1)OCO2)C1CCN(S(=O)(=O)c2ccc(Br)s2)CC1`, for which the viability in assay [2] was 89.3% (inactive).
